Test results taken from ChEMBL document CHEMBL4665829, “Synthesis, Structure-Activity Relationship, and Antimalarial Efficacy of 6-Chloro-2-arylvinylquinolines” (J Med Chem, 2020).
Active and inactive are the calls of the source. The rule behind the calls is not given here.

Key:
Plasmodium falciparum [1] = assay: Antiplasmodial activity against chloroquine-resistant Plasmodium falciparum Dd2 infected in human erythrocytes assessed as reduction in microbial growth after 72 hrs by SYBR green I staining based fluorescence assay; type: functional, organism-based; conditions: Dd2, Erythrocyte
In short: (§1)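 SYBR Green I assay: twofold serial dilutions on P. falciparum cultures at 1% parasitemia, 1% hematocrit, 37 °C, 5% CO₂, 72 h, max 0.1% DMSO. DMSO and CQ as growth and inhibition controls. Plates frozen at −80 °C, thawed, lysed in Tris/saponin/EDTA/Triton buffer with 0.01% SYBR Green I, 1 h dark at room temperature. Fluorescence read at 485 ex/530 em. EC50 by nonlinear dose–response fit.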

[2] = Resistant index, ratio of EC50 for antiplasmodial activity against chloroquine-resistant Plasmodium falciparum Dd2 to antiplasmodial activity against chloroquine-sensitive Plasmodium falciparum 3D7; type: functional
Plasmodium falciparum [3] = assay: Antiplasmodial activity against chloroquine-sensitive Plasmodium falciparum 3D7 infected in human erythrocytes assessed as reduction in microbial growth after 72 hrs by SYBR green I staining based fluorescence assay; type: functional, organism-based; conditions: for EC50: 3D7, Erythrocyte; for Activity: Erythrocyte; in short: as §1
[4] = Selectivity index, ratio of EC50 for cytotoxicity against human HepG2 cells to antiplasmodial activity against chloroquine-resistant Plasmodium falciparum Dd2; type: toxicity, cell-based; conditions: read-out: Ratio EC50
HepG2 = assay: Cytotoxicity against human HepG2 cells assessed as reduction in cell viability after 48 hrs by MTS assay; type: cell-based; conditions: HepG2, 48 h
In short: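 HepG2 cells were seeded at 2250 per well and grown 24 h at 37 °C, 5% CO₂. Serial dilutions starting at 25 μM were added for a further 48 h. MTS was then added for 3 h at 37 °C and absorbance read at 490 nm. EC₅₀ came from nonlinear dose–response fits.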

Structure (SMILES)	EC50 (Plasmodium falciparum [1])	also measured
CN(C)CCNc1cc(/C=C/c2cncnc2)nc2ccc(Cl)cc12	155 nM	Ratio EC50 [2]: > 1.3
COc1ccc2nc(/C=C/c3cccnc3)cc(NCCN(C)C)c2c1	71 nM	–
COc1ccc2nc(/C=C/c3ccc([N+](=O)[O-])cc3)cc(NCCN(C)C)c2c1	28.6 nM	–
Clc1ccc2nc(/C=C/C=C/c3ccccc3)cc(NCCCCN3CCOCC3)c2c1	143 nM	–
Cc1cc(NCCN(C)C)c2cc(Cl)ccc2n1	732 nM	–
N#Cc1ccc(/C=C/c2cc(N3CCOCC3)c3cc(Cl)ccc3n2)cc1	1010 nM	–
COc1ccc2nc(/C=C/c3ccco3)cc(NCCN(C)C)c2c1	88.7 nM	–
CN(C)CCNc1cc(/C=C/c2ccccc2)nc2ccc(Cl)cc12	22.4 nM	–
CN(C)CCCCNc1cc(/C=C/c2ccccc2)nc2ccc(Cl)cc12	68 nM	–
Cc1cc(NCCCCN(C)C)c2cc(Cl)ccc2n1	1240 nM	–
COc1ccc2nc(/C=C/c3ccc(F)cc3)cc(NCCN(C)C)c2c1	32.9 nM	–
CN(C)CCNc1cc(/C=C/c2ccc(N(C)C)cc2)nc2ccc(Cl)cc12	88.3 nM	Ratio EC50 [2]: > 1.3
FC(F)(F)c1ccccc1/C=C/c1cc(NCCCCN2CCOCC2)c2cc(Cl)ccc2n1	104 nM	–
COc1ccc(/C=C/c2cc(NCCN(C)C)c3cc(Cl)ccc3n2)cc1	34.8 nM	–
CN(C)CCNc1cc(/C=C/c2ccccc2)nc2ccccc12	80.7 nM	–
Clc1ccc2nc(/C=C/c3ccncc3)cc(Nc3ccc(N4CCCCC4)cc3)c2c1	793 nM	EC50 (Plasmodium falciparum [3]): 155 nM
COc1ccc2nc(/C=C/c3ccc(OC)c(OC)c3)cc(NCCN(C)C)c2c1	187 nM	Activity (Plasmodium falciparum [3]): Active; Ratio EC50 [2]: > 1.3
CN(C)CCCCNc1cc(/C=C/c2ccc(F)cc2)nc2ccc(Cl)cc12	51.2 nM	–
CN(C)CCNc1cc(/C=C/c2ccc(F)cc2)nc2ccc(F)cc12	30.9 nM	–
Fc1ccc(/C=C/c2cc(Nc3ccc(N4CCCCC4)cc3)c3cc(Cl)ccc3n2)cc1	667 nM	EC50 (Plasmodium falciparum [3]): 155 nM
COc1ccc2nc(/C=C/c3ccccc3)cc(NCCN(C)C)c2c1	41.2 nM	Activity (Plasmodium falciparum [3]): Active; Ratio EC50 [2]: > 1.3
CN(C)CCNc1cc(/C=C/c2ccccc2F)nc2ccc(Cl)cc12	26 nM	selectivity ratio [4]: 186; EC50 (Plasmodium falciparum [3]): 55.9 nM; Ratio EC50 [2]: 0.5; EC50 (HepG2): 4830 nM

Structure (SMILES)	EC50 (Plasmodium falciparum [1])	also measured
Fc1ccc(/C=C/c2cc(NCCCCN3CCOCC3)c3cc(Cl)ccc3n2)cn1	54.6 nM	Activity (Plasmodium falciparum [3]): Active
Clc1ccc2nc(/C=C/c3ccncc3)cc(N3CCN(c4ccccn4)CC3)c2c1	2570 nM	EC50 (Plasmodium falciparum [3]): 155 nM
CN(C)CCNc1cc(/C=C/c2ccncc2)nc2ccc(F)cc12	36.1 nM	–
Fc1cc(F)c(F)c(/C=C/c2cc(NCCCCN3CCOCC3)c3cc(Cl)ccc3n2)c1	588 nM	Activity (Plasmodium falciparum [3]): Active
Clc1ccc2nc(/C=C/c3ccccc3)cc(NCCN3CCCC3)c2c1	107 nM	–
Fc1ccc(/C=C/c2cc(NCCN3CCOCC3)c3cc(Cl)ccc3n2)cc1	24.2 nM	selectivity ratio [4]: 711; EC50 (Plasmodium falciparum [3]): 41.8 nM; Ratio EC50 [2]: 0.6; EC50 (HepG2): 17200 nM
CN(C)CCNc1cc(/C=C/c2ccc([N+](=O)[O-])cc2)nc2ccccc12	47.9 nM	–
COc1ccc2nc(/C=C/c3cc(OC)c(OC)c(OC)c3)cc(NCCN(C)C)c2c1	74.2 nM	Activity (Plasmodium falciparum [3]): Active; Ratio EC50 [2]: > 1.3
Clc1ccc2nc(-c3ccccc3)cc(NCCCCN3CCOCC3)c2c1	423 nM	–
CN(C)CCNc1cc(/C=C/c2ccccn2)nc2ccc(Cl)cc12	67.5 nM	–
COc1ccc(/C=C/c2cc(NCCN(C)C)c3cc(F)ccc3n2)cc1	37.8 nM	–
Fc1cccnc1/C=C/c1cc(NCCCCN2CCOCC2)c2cc(Cl)ccc2n1	197 nM	Activity (Plasmodium falciparum [3]): Active
Fc1cnccc1/C=C/c1cc(NCCCCN2CCOCC2)c2cc(Cl)ccc2n1	79.6 nM	–
COc1ccc2nc(/C=C/c3ccccn3)cc(NCCN(C)C)c2c1	1030 nM	–
CN(C)CCCCNc1cc(/C=C/c2ccc([N+](=O)[O-])cc2)nc2ccc(Cl)cc12	52.5 nM	–
Fc1ccc(/C=C/c2cc(N3CCN(c4ccccn4)CC3)c3cc(Cl)ccc3n2)cc1	3300 nM	EC50 (Plasmodium falciparum [3]): 155 nM
COc1cc(/C=C/c2cc(NCCN(C)C)c3cc(Cl)ccc3n2)cc(OC)c1OC	44.4 nM	–
CN(C)CCNc1cc(/C=C/c2nccs2)nc2ccc(Cl)cc12	240 nM	–
Clc1ccc2nc(/C=C/c3ccncc3)cc(NCCN3CCOCC3)c2c1	137 nM	–
Fc1ccc(/C=C/c2cc(NCCCCN3CCOCC3)c3cc(Cl)ccc3n2)c(F)c1	72.6 nM	–
COc1ccc2nc(/C=C/c3cccc([N+](=O)[O-])c3)cc(NCCN(C)C)c2c1	49.5 nM	–
CN(C)CCNc1cc(/C=C/c2cc3ccccc3[nH]2)nc2ccc(Cl)cc12	95.9 nM	Ratio EC50 [2]: > 1.3
